The results in this text go back to ChEMBL document CHEMBL1157594, “Synthesis and evaluation of a set of 4-phenylpiperidines and 4-phenylpiperazines as D2 receptor ligands and the discovery of the dopaminergic stabilizer 4-[3-(methylsulfonyl)phenyl]-1-propylpiperidine (huntexil, pridopidine, ACR16)” (J Med Chem, 2010).

Test [1] addresses T1, D(2) dopamine receptor (Homo sapiens, UniProt P14416). Put plainly: biochemical. It counts as cell-based, HEK293.
For test [2], the target named is T1, D(2) dopamine receptor. Put plainly: biochemical. It is filed as cell-based, HEK293. The source holds these as a separate data set.
Test [3] relates to Rattus norvegicus. The test can be described thus: Reduction in 3,4-dihydroxyphenylacetic acid level in Sprague-Dawley rat striatum at 100 umol/kg, sc relative to saline treated control. It is filed as functional. Also on record: scale not given: the % may be the effect or the level left. In short, it runs like this: (§1)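 Striatal DOPAC measured post-mortem after a single test-compound dose. Each level is expressed as a percentage of the saline-treated control, with n = 4. Significance was tested by Student's t test (P<0.05).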

The test system of test [4] is Rattus norvegicus. Put plainly: Reduction in spontaneous locomotor activity in Sprague-Dawley rat striatum at 100 umol/kg, sc relative to control. It counts as functional. Also noted: scale not given: the % may be the effect or the level left.
Test [5] has as its system Rattus norvegicus. The test can be described thus: Reduction in amphetamine-induced locomotor activity in Sprague-Dawley rat striatum at 100 umol/kg, sc relative to control. It is filed as functional. Also on record: scale not given: the % may be the effect or the level left. In short, it runs like this: (§2)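 Rats were pretreated with amphetamine (1.5 mg/kg intraperitoneally). Locomotor activity was recorded 15-60 min after test-compound injection, measured at 25 Hz and compared with amphetamine-pretreated controls, with n = 4.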

In test [6] the test system is Rattus norvegicus. Put plainly: Reduction in 3,4-dihydroxyphenylacetic acid level in Sprague-Dawley rat striatum at 33 umol/kg, sc relative to saline treated control. Also noted: scale not given: the % may be the effect or the level left. It is filed as functional. Put shortly: as §1
The subject of test [7] is Rattus norvegicus. Put plainly: Reduction in spontaneous locomotor activity in Sprague-Dawley rat striatum at 33 umol/kg, sc relative to control. It counts as functional. Also noted: scale not given: the % may be the effect or the level left.
The test system of test [8] is Rattus norvegicus. Put plainly: Reduction in amphetamine-induced locomotor activity in Sprague-Dawley rat striatum at 33 umol/kg, sc relative to control. It is filed as functional. Also on record: scale not given: the % may be the effect or the level left. In short, it runs like this: as §2
Test [9] relates to Rattus norvegicus. The test can be described thus: Reduction in amphetamine-induced locomotor activity in Sprague-Dawley rat striatum at 50 umol/kg, sc relative to control. Also noted: scale not given: the % may be the effect or the level left. It counts as functional. In short, it runs like this:
(§3)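 Rats were pretreated with amphetamine at 1.5 mg/kg intraperitoneally. Locomotor activity was recorded from 15 to 60 min after injection, sampled at 25 Hz, and compared with amphetamine-pretreated controls (n = 4).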

The test system of test [10] is Rattus norvegicus. The test can be described thus: Reduction in 3,4-dihydroxyphenylacetic acid level in Sprague-Dawley rat striatum at 6.59 umol/kg, sc relative to saline treated control. It is filed as functional. Also noted: scale not given: the % may be the effect or the level left. In short, it runs like this: as §1
For test [11], the system named is Rattus norvegicus. The test can be described thus: Reduction in spontaneous locomotor activity in Sprague-Dawley rat striatum at 6.59 umol/kg, sc relative to control. It is filed as functional. Also on record: scale not given: the % may be the effect or the level left.
In test [12] the test system is Rattus norvegicus. Put plainly: Reduction in 3,4-dihydroxyphenylacetic acid level in Sprague-Dawley rat striatum at 7.68 umol/kg, sc relative to saline treated control. It is filed as functional. Also noted: scale not given: the % may be the effect or the level left. Put shortly:
(§4)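 Striatal DOPAC was measured by post-mortem biochemistry in rat striatum and expressed relative to saline-injected controls (n = 4). Significance was tested by Student's t test at P<0.05.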

Test [13] relates to Rattus norvegicus. The test can be described thus: Reduction in spontaneous locomotor activity in Sprague-Dawley rat striatum at 7.68 umol/kg, sc relative to control. It counts as functional. Also noted: scale not given: the % may be the effect or the level left. Put shortly:
(§5)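 Locomotor activity was recorded in partly habituated rats from 15 to 60 min after injection, sampled at 25 Hz. It was expressed as a percentage of saline control.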

Test [14] has as its system Rattus norvegicus. Put plainly: Reduction in amphetamine-induced locomotor activity in Sprague-Dawley rat striatum at 7.68 umol/kg, sc relative to control. It counts as functional. Also noted: scale not given: the % may be the effect or the level left. In short, it runs like this:
as §3

Test [15] concerns Rattus norvegicus. Put plainly: Reduction in 3,4-dihydroxyphenylacetic acid level in Sprague-Dawley rat striatum at 1 umol/kg, sc relative to saline treated control. It counts as functional. Also noted: scale not given: the % may be the effect or the level left. Put shortly:
as §4

Test [16] has as its system Rattus norvegicus. Put plainly: Reduction in spontaneous locomotor activity in Sprague-Dawley rat striatum at 1 umol/kg, sc relative to control. It counts as functional. Also on record: scale not given: the % may be the effect or the level left. In short, it runs like this:
as §5

For test [17], the system named is Rattus norvegicus. Put plainly: Reduction in amphetamine-induced locomotor activity in Sprague-Dawley rat striatum at 1 umol/kg, sc relative to control. It is filed as functional. Also noted: scale not given: the % may be the effect or the level left. Put shortly:
as §3

The test system of test [18] is Rattus norvegicus. Put plainly: Reduction in 3,4-dihydroxyphenylacetic acid level in Sprague-Dawley rat striatum at 10.5 umol/kg, sc relative to saline treated control. It counts as functional. Also noted: scale not given: the % may be the effect or the level left. Put shortly:
as §4

Test [19] has as its system Rattus norvegicus. The test can be described thus: Reduction in spontaneous locomotor activity in Sprague-Dawley rat striatum at 10.5 umol/kg, sc relative to control. It is filed as functional. Also on record: scale not given: the % may be the effect or the level left. Put shortly: as §5
Test [20] relates to Rattus norvegicus. Put plainly: Reduction in amphetamine-induced locomotor activity in Sprague-Dawley rat striatum at 10.5 umol/kg, sc relative to control. It is filed as functional. Also noted: scale not given: the % may be the effect or the level left. Put shortly:
as §3

Test [21] concerns Rattus norvegicus. Put plainly: Reduction in 3,4-dihydroxyphenylacetic acid level in Sprague-Dawley rat striatum at 117 umol/kg, sc relative to saline treated control. It is filed as functional. Also noted: scale not given: the % may be the effect or the level left. Put shortly: as §1
Test [22] relates to Rattus norvegicus. The test can be described thus: Reduction in spontaneous locomotor activity in Sprague-Dawley rat striatum at 117 umol/kg, sc relative to control. It is filed as functional. Also noted: scale not given: the % may be the effect or the level left.

T1 sequence (P14416 whole entry): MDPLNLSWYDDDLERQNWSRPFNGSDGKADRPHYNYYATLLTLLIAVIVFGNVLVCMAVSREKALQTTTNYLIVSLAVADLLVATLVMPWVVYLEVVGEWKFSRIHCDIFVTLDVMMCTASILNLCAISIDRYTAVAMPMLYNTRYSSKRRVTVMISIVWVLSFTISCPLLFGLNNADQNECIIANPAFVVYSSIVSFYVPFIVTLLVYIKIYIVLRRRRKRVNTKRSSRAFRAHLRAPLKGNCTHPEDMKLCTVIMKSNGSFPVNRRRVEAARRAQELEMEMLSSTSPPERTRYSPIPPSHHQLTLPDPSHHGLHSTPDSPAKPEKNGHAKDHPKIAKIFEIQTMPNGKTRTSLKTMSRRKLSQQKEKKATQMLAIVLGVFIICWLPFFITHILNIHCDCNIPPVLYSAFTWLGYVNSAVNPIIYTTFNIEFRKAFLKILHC

Take `CCCN1CCC[C@@H](c2cccc(S(C)(=O)=O)c2)C1`: the Ki on D(2) dopamine receptor [1] amounted to 3880 nM; at D(2) dopamine receptor [2], 755 nM. In addition, the Activity is 260% in the test with Rattus norvegicus [3], 215% in the test on Rattus norvegicus [4] and 37% in the test with Rattus norvegicus [5].

With `CCCN1CCN(c2cccc(O)c2)CC1`, the values for the Ki at D(2) dopamine receptor [1] and at D(2) dopamine receptor [2] were 721 nM and 69 nM, respectively. In addition, the Activity in the test with Rattus norvegicus [6] is on record as 261%; in the test on Rattus norvegicus [7] it was 31%; with Rattus norvegicus [8], 16%.

With `Oc1cccc(C2CCN(Cc3ccccc3)CC2)c1`, the Ki at D(2) dopamine receptor [1] amounted to 285 nM; at D(2) dopamine receptor [2], 35 nM. Moreover, the Activity with Rattus norvegicus [6] was found to be 317%; with Rattus norvegicus [7] it was 85%; in the test with Rattus norvegicus [8], 12%.

Regarding `CCCN1CCC(c2cccc(O)c2)CC1`, the Ki on D(2) dopamine receptor [1] stood at 2570 nM; at D(2) dopamine receptor [2] it was 349 nM.

For the compound `CS(=O)(=O)c1cccc(C2CCN(Cc3ccccc3)CC2)c1`, the values for the Ki at D(2) dopamine receptor [1] and on D(2) dopamine receptor [2] were 841 nM and 392 nM, respectively. The Activity amounted to 310% with Rattus norvegicus [6], 44% in the test on Rattus norvegicus [7] and 6% in the test on Rattus norvegicus [9].

In the case of `CCCN1CCN(c2cccc(S(C)(=O)=O)c2)CC1`, the Ki is 1210 nM at D(2) dopamine receptor [1] and 664 nM on D(2) dopamine receptor [2]. Also, the Activity in the test with Rattus norvegicus [6] is 310%; with Rattus norvegicus [7] it was 27%; in the test on Rattus norvegicus [8], 6%.

Regarding `CS(=O)(=O)c1cccc(N2CCN(Cc3ccccc3)CC2)c1`, the Ki was determined as 1920 nM at D(2) dopamine receptor [1] and 431 nM on D(2) dopamine receptor [2]. Also, the results for the Activity with Rattus norvegicus [3], in the test with Rattus norvegicus [4] and with Rattus norvegicus [5] were 248%, 17% and 15%, respectively.

In the case of `Oc1cccc(N2CCN(Cc3ccccc3)CC2)c1`, the Activity came to 108% in the test on Rattus norvegicus [3], 8% with Rattus norvegicus [4] and 10% with Rattus norvegicus [5].

Regarding `CN1CCc2cccc3c2[C@H]1Cc1ccc(O)c(O)c1-3` [APOMORPHINE], the Activity in the test on Rattus norvegicus [10] is 77%; in the test on Rattus norvegicus [11], 7118%.

Consider `O=C1CCc2ccc(OCCCCN3CCN(c4cccc(Cl)c4Cl)CC3)cc2N1` [ARIPIPRAZOLE], for which the Activity in the test on Rattus norvegicus [12] was 150%; in the test with Rattus norvegicus [13], 2%; in the test with Rattus norvegicus [14] it was 9%.

Consider `O=c1[nH]c2cccc(N3CCN(Cc4cccc(-c5ccccc5)c4)CC3)c2o1` [BIFEPRUNOX], for which the Activity with Rattus norvegicus [12] was determined as 152%; in the test with Rattus norvegicus [13], 7%; with Rattus norvegicus [14], 5%.

As for `O=C(CCCN1CCC(O)(c2ccc(Cl)cc2)CC1)c1ccc(F)cc1` [HALOPERIDOL], the Activity in the test on Rattus norvegicus [15] is listed as 425%; in the test with Rattus norvegicus [16], 7%; in the test on Rattus norvegicus [17], 1%.

Regarding `Cc1cc2c(s1)Nc1ccccc1N=C2N1CCN(C)CC1` [OLANZAPINE], the Activity with Rattus norvegicus [18] is on record as 362%; with Rattus norvegicus [19], 17%; in the test on Rattus norvegicus [20] it was 6%.

Turning to `CCCN1CCC[C@@H](c2cccc(O)c2)C1` [PRECLAMOL], the Activity with Rattus norvegicus [21] was found to be 175%; with Rattus norvegicus [22] it was 37%.

For `CCCN1CCC(c2cccc(S(C)(=O)=O)c2)CC1` [PRIDOPIDINE], the results for the Ki at D(2) dopamine receptor [1] and at D(2) dopamine receptor [2] were 17500 nM and 7520 nM, respectively. Also, the Activity in the test on Rattus norvegicus [3] is 265%; in the test with Rattus norvegicus [4], 262%.

What is called Ki is a dissociation constant, usually derived from enzyme kinetics or from competition with a known ligand.
